Laboratory results reported in ChEMBL document CHEMBL4145471, “New 1,5 and 2,5-disubstituted tetrazoles-dependent activity towards surface barrier of Candida albicans” (Eur J Med Chem, 2018).

Key:
Type in all cases: functional
[1] = tested on: Candida albicans; test: Antifungal activity against Candida albicans ATCC 90028 at 8 ug/ml after 18 hrs relative to control
Method in brief: (§1)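 Planktonic broth microdilution per M27-A3 in MOPS-buffered RPMI 1640 (pH 7.0), final inoculum 1.8×10^3 cells/mL, compounds 0.0313–16 µg/mL from 1600 µg/mL stocks in ethanol or DMSO. Incubated at 35°C without agitation; OD405 read at 18 and 48 h. % inhibition was derived from test, sterility (no inoculum) and solvent growth-control wells. Amphotericin B at 0.5 µg/mL served as the 100% control.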

[2] = tested on: Candida albicans; test: Antifungal activity against Candida albicans ATCC 90028 at 4 ug/ml after 18 hrs relative to control; method in brief: as §1
[3] = tested on: Candida albicans; test: Antifungal activity against Candida albicans ATCC 90028 at 0.0625 ug/ml after 48 hrs relative to control; method in brief: as §1
[4] = tested on: Candida albicans; test: Antifungal activity against Candida albicans ATCC 90028 at 0.5 ug/ml after 18 hrs relative to control; method in brief: as §1
[5] = tested on: Candida albicans; test: Antifungal activity against Candida albicans ATCC 90028 at 2 ug/ml after 48 hrs relative to control; method in brief: as §1
[6] = tested on: Candida albicans; test: Antifungal activity against Candida albicans ATCC 90028 at 2 ug/ml after 18 hrs relative to control; method in brief: as §1
[7] = tested on: Candida albicans; test: Antifungal activity against Candida albicans ATCC 90028 at 0.0625 ug/ml after 18 hrs relative to control
[8] = tested on: Candida albicans; test: Fungicidal activity against Candida albicans ATCC 90028 at 16 ug/ml after 48 hrs by M27-A3 microdilution method
Method in brief: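 After 48 h at 35°C in M27-A3 microdilution plates (compound at 16 µg/mL), 50 µL aliquots from treated and solvent-control wells were diluted 10^4 in PBS and plated on drug-free Sabouraud dextrose agar, then incubated 48 h at 35°C. Reduction R = lg CFU/mL control − lg CFU/mL treated; R ≥ 3 defined as fungicidal.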

[9] = tested on: Candida albicans; test: Antifungal activity against Candida albicans ATCC 90028 at 1 ug/ml after 18 hrs relative to control; method in brief: as §1
[10] = tested on: Candida albicans; test: Antifungal activity against Candida albicans ATCC 90028 at 0.0313 ug/ml after 18 hrs relative to control
[11] = tested on: Candida albicans; test: Antifungal activity against Candida albicans ATCC 90028 at 0.0313 ug/ml after 48 hrs relative to control
[12] = tested on: Candida albicans; test: Antifungal activity against Candida albicans ATCC 90028 at 1 ug/ml after 48 hrs relative to control; method in brief: as §1
[13] = tested on: Candida albicans; test: Antifungal activity against Candida albicans ATCC 90028 at 16 ug/ml after 18 hrs relative to control; method in brief: as §1
[14] = tested on: Candida albicans; test: Antifungal activity against Candida albicans ATCC 90028 at 16 ug/ml after 48 hrs relative to control; method in brief: as §1
[15] = tested on: Candida albicans; test: Antifungal activity against Candida albicans ATCC 90028 at 0.25 ug/ml after 18 hrs relative to control
Method in brief: (§2)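 Fluconazole (water stock, diluted in RPMI 1640) tested by CLSI M27-A3 broth microdilution against C. albicans ATCC 90028. Inoculum 1.8×10^3 cells/mL in RPMI 1640 buffered with MOPS, pH 7.0. Incubation at 35°C without agitation, read at 18 and 48 h. Growth by OD405 and visually; inhibition % calculated against solvent growth-control wells after subtracting sterility-control wells.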

[16] = tested on: Candida albicans; test: Antifungal activity against Candida albicans ATCC 90028 at 0.5 ug/ml after 48 hrs relative to control; method in brief: as §1
[17] = tested on: Candida albicans; test: Antifungal activity against Candida albicans ATCC 90028 at 0.125 ug/ml after 48 hrs relative to control; method in brief: as §1
[18] = tested on: Candida albicans; test: Antifungal activity against Candida albicans ATCC 90028 at 4 ug/ml after 48 hrs relative to control; method in brief: as §1
[19] = tested on: Candida albicans; test: Antifungal activity against Candida albicans ATCC 90028 at 8 ug/ml after 48 hrs relative to control; method in brief: as §1
[20] = tested on: Candida albicans; test: Antifungal activity against Candida albicans ATCC 90028 at 0.25 ug/ml after 48 hrs relative to control; method in brief: as §2
[21] = tested on: Candida albicans; test: Antifungal activity against Candida albicans ATCC 90028 at 0.125 ug/ml after 18 hrs relative to control; method in brief: as §1

| SMILES | Activity [1] [%] | Activity [2] [%] | Activity [3] [%] | Activity [4] [%] | Activity [5] [%] | Activity [6] [%] | Activity [7] [%] | Activity [8] [log10CFU/ml] | Activity [9] [%] | Activity [10] [%] | Activity [11] [%] | Activity [12] [%] | Activity [13] [%] | Activity [14] [%] | Activity [15] [%] | Activity [16] [%] | Activity [17] [%] | Activity [18] [%] | Activity [19] [%] | Activity [20] [%] | further results |
| --- | --- | --- | --- | --- | --- | --- | --- | --- | --- | --- | --- | --- | --- | --- | --- | --- | --- | --- | --- | --- | --- |
| ClCCCn1nnc(-c2ccccc2Cl)n1 | 98.9 | 99.32 | 99.03 | 98.9 | 98.6 | 95 | 98.61 | 0.51 | 98.99 | 99.97 | 99.17 | 98.69 | 94.16 | 98.34 | 99.95 | 98.89 | 99.13 | 98.5 | 99.05 | 98.96 | Activity [21]: 99.62% |
| CCOC(=O)CCn1nnc(-c2ccc(C)cc2)n1 | 99.61 | 98.99 | 98.79 | 99.07 | 98.95 | 98.19 | 99.51 | -0.23 | 45.15 | 99.31 | 98.81 | 96.34 | 99.98 | 99.37 | 98.38 | 99.16 | 98.72 | 98.95 | 99.14 | 98.95 | Activity [21]: 99.76% |
| Clc1ccc(-c2nnn(CCCN3CCOCC3)n2)cc1 | 96.3 | 98.1 | 99.28 | 92.34 | 99.61 | 98.31 | 100 | 0.34 | 98.79 | 97.92 | 99.12 | 99.36 | 100 | 99.35 | 99.91 | 99.32 | 98.92 | 98.97 | 98.81 | 99.24 | Activity [21]: 99.95% |
| ClCCCn1nnnc1-c1ccccc1 | 98.57 | 98.66 | 99.12 | 97.53 | 97.23 | 95.82 | 99.45 | -0.18 | 96.69 | 99.65 | 99.02 | 98.8 | 98.95 | 99.05 | 94.68 | 98.82 | 99.16 | 98.9 | 98.81 | 98.19 | Activity [21]: 98.12% |
| ClCCCn1nnc(-c2ccccc2)n1 | 99.54 | 99.53 | 99.76 | 99.1 | 99.57 | 99.25 | 99.99 | -0.23 | 62.02 | 99.51 | 99.38 | 97.6 | 99.36 | 99.22 | 98.55 | 99.16 | 99.19 | 99.29 | 99.63 | 99.16 | Activity [21]: 99.65% |
| c1ccc(-c2nnn(CCCN3CCOCC3)n2)cc1 | 99.94 | 99.64 | 99.55 | 99.52 | 98.84 | 85.92 | 99.93 | -0.34 | 80.42 | 94.63 | 98.98 | 98.87 | 97.02 | 99.31 | 99.96 | 99.59 | 97.95 | 99.15 | 98.82 | 99.13 | Activity [21]: 99.81% |
| Cc1ccc(-c2nnn(CCCCl)n2)cc1 | 99.06 | 99.63 | 99.12 | 97.59 | 98.87 | 98.39 | 99.06 | 0.65 | 99.6 | 98.95 | 98.94 | 98.65 | 98.46 | 98.26 | 99.45 | 98.95 | 98.92 | 98.84 | 99.08 | 98.79 | Activity [21]: 98.66% |
| CCOC(=O)CCn1nnc(-c2ccc(Cl)cc2)n1 | 97.97 | 99.85 | 98.8 | 98.32 | 99.12 | 99.74 | 99.88 | 0.29 | 84.36 | 99.32 | 99.14 | 98.78 | 100 | 98.78 | 99.95 | 99 | 98.85 | 99.07 | 98.86 | 98.87 | Activity [21]: 99.92% |
